High-throughput results deposited in PubChem BioAssay by several laboratories.
Only some compounds are listed: those with a hit (about 7.1% of all), similar ones and a draw of the others.
Cav32 inh – blocks human Cav3.2 T-type calcium channel; O95180; Cav3.2-expressing cells, Fluo-4 calcium fluorescence FDSS; stronger effect = lower value; B-score at 10 µM; 100,000 compounds, 4% hits; AID 449739;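 active = single-dose well whose peak fluorescence ratio is a statistical outlier from its plate by either plate-standardised score or position-corrected B-score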
HCT116 bCat-KO – beta-catenin-lacking colon tumor cell growth suppression. 140,000 compounds, 1.5% hits. viability, % at 10 µM. HCT116 beta-catenin knockout viability, CellTiter-Glo, 60 h; stronger effect = lower value;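 active = viability at or under a set limit, the compound median less 4 SD, cut at about 6% in these data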;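 note: 0% = Hyamine 1622 control at 20 µM and 100% = untreated cell control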
HUVEC inhibit – blocks proliferation of human endothelial cells. AID 648. 86,000 compounds, 1.1% hits. viability, % at 10 µM (by protocol). HUVEC proliferation, CellTiter-Glo luminescence, 72 h; stronger effect = lower value;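 active = viability at or below 30%; inactive = viability above 30%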;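 note: 100% = median luminescence of DMSO-only cell control wells on each plate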
PTEN del growth – PTEN-deleted cell growth suppression. HCT116 PTEN-null viability, CellTiter-Glo, 60 h; stronger effect = lower value. 140,000 compounds, 1.2% hits. viability, % at 10 µM. AID 827;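 active = viability at or below a set limit, 4 SD under the median of all tested compounds, cut at about 3.7% in these data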;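 note: PTEN knockout HCT116 line with beta catenin targeted HCT116 as companion control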
Lung fibro prol – blocks proliferation of human lung fibroblasts; viability, % at 10 µM; AID 719; 85,000 compounds, 1.1% hits; LL 47 human lung fibroblast viability, ATP luminescence; stronger effect = lower value;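 active = viability at or below 50% in the single dose screen; inactive = viability above 50%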;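 note: compound exposure lasted 72 h before the ATP readout; 100% = median luminescence of untreated cell-only wells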
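Material: Human LL 47 lung fibroblast cells | Input: 1,150 cells/well | Buffer or medium: IMEM plus 15% FBS | Compound dosing: 0.1% DMSO in all compound wells | Times: Overnight cell rest, 72 h compound treatment at 37 °C | Signal: CellTiter-Glo luminescence measuring cellular ATP | Measure: % viability versus median cells-only luminescence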
H69AR growth 86K – blocks growth of human H69AR lung tumor cells. H69AR lung tumor viability, ATP luminescence, 72 h; stronger effect = lower value. viability, % at 10 µM. 85,000 compounds, 6% hits. AID 598;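 active = viability at or below 40%; inactive = viability above 40%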;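 note: multidrug resistant small cell line overexpressing MRP-1 efflux transporter; 100% = mean luminescence of untreated control wells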
* hit, by the source's call; . = no result given.

SMILES	Cav32 inh	HCT116 bCat-KO	HUVEC inhibit	PTEN del growth	Lung fibro prol	H69AR growth 86K
CCOc1ccc2cc(C#N)c(SCC(=O)NC(C)CC)nc2c1 (centres undefined)	-0.008	95	68	93	102	29*
CCCN(CCC)S(=O)(=O)c1ccc(C(=O)Nc2nnc(-c3cc(OC)cc(OC)c3)o2)cc1	.	15	31	10	51	16*
CCCCCCn1c(C)nc2c(c1=O)c1nc3ccccc3nc1n2/N=C/c1ccco1	-5.1*	74	18*	71	99	3.8*
CC(C)(C)c1ccc(C(=O)NNC(=O)C2CCCCC2)cc1	.	98	.	104	.	.
CC(C)Oc1cccc(C(=O)NC(=S)Nc2ccccc2)c1	.	92	.	92	.	.
O=[N+]([O-])c1ccc(/C=N/n2cnc3ccccc32)s1	.	2.4*	.	3.0*	.	.
Cn1cccc1C(=O)C(=O)Nc1cccc(Cl)c1Cl	0.57	75	.	74	.	.
O=C(NNC1=C(C(=O)C(F)(F)F)CCC1)c1ccc(Br)cc1	-5.1*	85	31	100	68	54
COc1cc2c(cc1OC)CN(C(C)C(=O)N1CCc3ccccc31)CC2 (centres undefined)	1.4	58	77	60	86	18*
O=C(CSc1nc(Cc2ccccc2)nc2ccccc12)Nc1nc2c(s1)CCCC2	-4.8*	82	.	78	.	.
O=C(CCC1CCCC1)c1c(O)c2ccccc2oc1=O	-8*	84	1.8*	88	91	81
O=C(COC(=O)c1c(Cl)ccc(Cl)c1Cl)NC(=O)NCc1ccccc1	.	93	.	92	.	.
Cc1cc(C)n(-c2nnc(C)n2/N=C/c2cc(Br)ccc2OCc2ccccc2)n1	-6.9*	9	41	10	67	26*
CCOc1ccc(NC(=O)c2ccccc2NC(=O)CN(C)CC(=O)Nc2ccc(C)cc2)cc1	1	90	67	94	86	37*
Cn1c(N)c(C(=O)COC(=O)CNS(=O)(=O)c2cccc(Cl)c2)c(=O)n(C)c1=O	.	102	.	100	.	.
S=C(Nc1ccccc1)Nc1nc2ccccc2n1CCOc1ccccc1	-3.2	1.6*	.	1.2*	.	.
COc1cc2c(cc1OC)C(c1ccc(-c3ccc(Cl)c(Cl)c3)o1)=NCC2	-2	4.1*	65	2.8*	71	19*
CNC(=S)N1N=C(c2ccc(Br)cc2)CC1c1ccc(OC)cc1 (centres undefined)	.	80	.	77	.	.
CS(=O)(=O)N(CCc1ccccc1)CC(=O)Nc1ccc(OCc2ccccc2)cc1	-4.2*	20	.	24	.	.
CCCCOc1ccc(/C=N/NC(=O)c2csc(C)c2C)cc1	-2.2	55	.	54	.	.
COC(C[C@@H]1O[C@@H]1[C@@H](O)COCc1ccccc1)OC	-2.9	.	.	.	.	.
Cc1ccccc1OCc1nc(-c2ccc(NC(=O)c3ccco3)cc2)no1	0.38	87	70	94	94	93
Cc1cc(C)n(-c2nc(Nc3ccccc3C)nc(-n3nc(C)cc3C)n2)n1	-1.5	88	74	81	23*	54
CCCCn1c(-c2ccccc2)cnc1SCC(=O)NCCc1ccc(OC)c(OC)c1	-4.5*	57	.	61	.	.
Cc1cccc(-c2nc(CS(=O)CC(=O)NCCCSC3CCCCC3)c(C)o2)c1 (centres undefined)	-7.1*	62	91	75	96	79
SMILES	Cav32 inh	HCT116 bCat-KO	HUVEC inhibit	PTEN del growth	Lung fibro prol	H69AR growth 86K
CCCn1c(NC(=O)c2ccco2)nc2ccccc21	-0.71	67	.	68	.	.
Cc1cc2occ(CC(=O)NCc3cccs3)c2cc1C(C)C	.	92	.	88	.	.
CCN(C(=O)c1ccnn1C)c1ccccc1	.	97	.	103	.	.
COc1ccc(CC(=O)Nc2ccc(-c3noc(-c4ccccc4OC)n3)cc2)cc1	-0.21	95	26*	91	66	17*
CCCCn1c(N)c(NCC(C)C)c(=O)[nH]c1=O	.	84	.	96	.	.
COc1ccc(-c2nc3c(c(=O)[nH]c(=O)n3Cc3ccccc3)n2C)cc1	0.42	78	86	82	100	65
Cc1ccc(Oc2ccc(S(=O)(=O)N3CCOCC3)cc2C(N)=O)c(-n2nc3ccccc3n2)c1	.	15	42	10	53	31*
COC(=O)Nc1ccccc1C(=O)N1CCC(O)(c2ccc(Cl)cc2)CC1	.	95	.	92	.	.
Cc1nn(-c2cc(N3CCCCCC3)ccc2[N+](=O)[O-])c(=O)c2ccccc12	0.0084	95	95	88	96	81
COC(=O)/C=c1/s/c(=C(/C#N)C(=O)NCc2ccccc2)n(-c2ccccc2)c1=O	-0.12	93	99	97	103	93
CCOC(=O)/C(C#N)=C1/C=CN(c2ccccc2)C=N1	1.5	97	98	95	103	39*
CN(C)c1nccc(N(Cc2ccccc2)Cc2ccccc2)c1C#N	-5.7*	66	89	67	93	86
COc1ccc(C)cc1NC(=O)CNc1ccc(C(C)=O)cc1	.	72	.	60	.	.
CC(C)CCNCC1OCc2ccccc2CO1	.	85	.	86	.	.
O=C1NC(c2ccccn2)Nc2sc3c(c21)CCC3 (centres undefined)	0.0022	3.8*	72	1.8*	84	43
O=C(NCc1cccnc1)[C@@H]1CC=C[C@@H]2CCN(Cc3ccccc3)C(=O)[C@@H]21	0.068	.	.	.	.	.
CCN(CC)c1ccc(C(=O)Nc2cccc(F)c2)cc1	-4.3	17	47	27	77	25*
CN1CCCN(C(c2ccccc2)c2ccc(Cl)cc2)CC1 (centres undefined)	.	17	77	16	65	25*
CCC(C)OC(=O)C1=C(C)NC(=O)CC1c1ccccc1OC (centres undefined)	-0.77	54	90	61	99	95
Cc1nn(-c2ccccc2)c(Cl)c1C1C(C#N)=C(N)Oc2n[nH]c(C)c21 (centres undefined)	1.1	17	.	15	.	.
CCOC(=O)CSc1ccc(-c2nc3ccccc3[nH]2)cn1	1.2	79	78	86	84	79
O=C(Oc1cccc2cccnc12)c1ccc2c(c1)OCCO2	-0.74	4.8*	100	2.5*	3.2*	29*
Cn1cc(C2NC(=O)c3c(sc4c3CCCC4)N2)c2ccccc21 (centres undefined)	.	.	85	.	91	28*
COc1ccc2oc(=O)c(-c3nnc(NCc4ccco4)s3)cc2c1	-1.5	4.2*	20*	3.8*	95	2.6*
CCOC(=O)C1CCN(c2ccc(C(N)=O)cc2[N+](=O)[O-])CC1	.	91	.	97	.	.
SMILES	Cav32 inh	HCT116 bCat-KO	HUVEC inhibit	PTEN del growth	Lung fibro prol	H69AR growth 86K
Nc1[nH]n2c(=O)c3c(nc2c1N=Nc1ccccc1)CCCC3	-9.6*	12	.	10	.	.
Cc1ccccc1NC(=O)c1c(O)c2cccc3c2n(c1=O)CC3	.	.	104	.	98	66
Cc1cc(C)nc(Sc2nc(Cl)nc(N(c3ccccc3)c3ccccc3)n2)n1	3.5	94	.	99	.	.
O=C(Cc1ccccc1F)Nc1nc(-c2cccs2)cs1	-9.6*	90	83	75	105	91
COc1cccc(NC(=S)N/N=C2\CC(C)(C)Oc3ccc(O)cc32)c1	.	77	.	63	.	.
CCCc1sc(N/N=C/c2ccccn2)nc1-c1ccc(F)cc1	-0.37	3.2*	15*	3.1*	19*	13*
